For experiment [1], the species on record is Homo sapiens. In words: Binding affinity to human HSP90A 5'-FAM-GGGCCAAAGGGAAGGGGTGGG-TAMRA-3' at 2 uM after 3 hrs by HT-FRET assay. The procedure, abridged: (§1)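 Oligonucleotides were diluted from 50 µM stock to 400 nM in 60 mM potassium cacodylate pH 7.4, annealed at 95 °C for 10 min, then cooled to RT over 3 h. Ligand came from a 10 mM aqueous stock, was diluted to twice the final level in buffer and mixed 1:1 with DNA, in triplicate. FAM excitation was 450–495 nm and emission 515–545 nm, read every 0.5 °C from 30–100 °C with a 30 s hold. Tm is the first-derivative maximum of the smoothed, normalized curve; ΔTm is relative to DNA without ligand.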

For experiment [2], the system named is PANC-1. In words: Cytotoxicity against human PANC1 cells after 96 hrs by SRB assay. The class given is functional, cell-based. As to conditions: PANC-1, 96 h. The method, boiled down:
(§2)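 For A549, MCF7, MIA PaCa2 (DMEM with 2 mM glutamine and 10% FCS) and PANC1 (same DMEM), 1000–4000 cells per well were seeded and left 24 h. Compound was added over a concentration range for 96 h at 37 °C in 5% CO2. Cells were fixed with 10% TCA (30 min, 4 °C) and stained with 0.4% SRB in 1% acetic acid for 15 min. Dye was dissolved in 10 mM Tris and read at A540. IC50 was interpolated as the level giving 50% absorbance loss versus untreated cells.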

The nature of experiment [3]: Cytotoxicity against human 786-O cells after 96 hrs by SRB assay. It counts as functional, cell-based. As to conditions: 786-0, 96 h. The method, boiled down: (§3)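 Monolayer cultures were kept at 37 °C in humidified 5% CO2. Media were RPMI 1640 with 2 mM glutamine, 10% FCS and 1 mM pyruvate for 786-O, and MEM with 2 mM glutamine, 1% amino acids and 10% FCS for WI-38. Cells were exposed to compound over a concentration range for 96 h. Cells were fixed with TCA, stained with SRB, dissolved in 10 mM Tris and read at 540 nm. Values were normalized to untreated controls, and IC50 was interpolated as 50% absorbance reduction.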
On the technique in general: In SRB staining, fixed cells bind dye roughly in proportion to their protein.

The next experiment has as its system MIA PaCa-2. In words: Cytotoxicity against human MIAPaCa2 cells after 96 hrs by SRB assay. As to conditions: MIA PaCa-2, 96 h. It counts as functional, cell-based. The method, boiled down: as §2
A further experiment has as its system MCF7. In words: Cytotoxicity against human MCF7 cells after 96 hrs by SRB assay. As to conditions: MCF7, 96 h. It counts as functional, cell-based. The procedure, abridged: as §2
The species entered for experiment [4] is Homo sapiens. In words: Binding affinity to human telomeric quadruplex 5'-FAM-GGGTTAGGGTTAGGGTTAGGG-TAMRA-3' at 2 uM after 3 hrs by HT-FRET assay. The method, boiled down:
as §1

The species entered for experiment [5] is Homo sapiens. In words: Binding affinity to human T-loop 5'-FAM-TATAGCTATATTTTTTTATAGCTATATAMRA-3' at 1 uM after 3 hrs by HT-FRET assay. The procedure, abridged:
as §1

Experiment [6] is filed under the species Homo sapiens. In words: Binding affinity to human telomeric quadruplex 5'-FAM-GGGTTAGGGTTAGGGTTAGGG-TAMRA-3' at 1 uM after 3 hrs by HT-FRET assay. The procedure, abridged:
as §1

The species entered for experiment [7] is Homo sapiens. In words: Binding affinity to human T-loop 5'-FAM-TATAGCTATATTTTTTTATAGCTATATAMRA-3' at 2 uM after 3 hrs by HT-FRET assay. The procedure, abridged: as §1
The next experiment relates to WI-38. In words: Cytotoxicity against human WI38 cells after 96 hrs by SRB assay. As to conditions: WI-38, 96 h. The class given is cell-based. The method, boiled down: as §3
For experiment [8], the species on record is Homo sapiens. In words: Binding affinity to human HSP90B 5'-FAM-GGGCGGGCCAAAGGGAAGGGG-TAMRA-3' at 1 uM after 3 hrs by HT-FRET assay. The procedure, abridged: as §1
The species named for experiment [9] is Homo sapiens. In words: Binding affinity to human HSP90B 5'-FAM-GGGCGGGCCAAAGGGAAGGGG-TAMRA-3' at 2 uM after 3 hrs by HT-FRET assay. The method, boiled down:
as §1

For experiment [10], the species on record is Homo sapiens. In words: Binding affinity to human HSP90A 5'-FAM-GGGCCAAAGGGAAGGGGTGGG-TAMRA-3' at 1 uM after 3 hrs by HT-FRET assay. The procedure, abridged: as §1
In the next experiment the test system is A549. In words: Cytotoxicity against human A549 cells after 96 hrs by SRB assay. As to conditions: A549, 96 h. It counts as functional, cell-based. The procedure, abridged: as §2
A short description of experiment [11]: Cytotoxicity against human RCC4 cells after 96 hrs by SRB assay. It counts as functional, cell-based. As to conditions: RCC4, 96 h.
Experiment [12] has as its system PANC-1. In words: Ratio of IC50 for human MIAPaCa2 cells to IC50 for human PANC1 cells. The class given is functional.

For the compound `CN1CCN(CCCN2C(=O)c3cc(NCC4CCOCC4)c4c5c(cc(NCC6CCOCC6)c(c35)C2=O)C(=O)N(CCCN2CCN(C)CC2)C4=O)CC1`, the ΔTm (in general, the change in melting temperature against a reference sample) in the experiment filed under Homo sapiens [1] is 27 °C; in the experiment filed under Homo sapiens [4], 22 °C; in the experiment listed under Homo sapiens [5] it was 0 °C; in the experiment listed under Homo sapiens [6], under 2 °C; in the experiment listed under Homo sapiens [7], 0 °C; in the experiment filed under Homo sapiens [8] it was 3 °C. Besides, the values for the ΔTm in the experiment filed under Homo sapiens [9] and in the experiment filed under Homo sapiens [10] were 23 °C and 2 °C, respectively. In addition, the IC50 – broadly, the concentration that inhibits the measured activity by half – worked out at 1100 nM in the experiment with PANC-1 [2]; 290 nM in [3]; 137 nM with MIA PaCa-2; 510 nM in the experiment with MCF7; 2800 nM in the experiment on WI-38; 460 nM in the experiment with A549. Further, in experiment [11], 2200 nM corresponded to half-maximal inhibition (IC50).

`CN1CCN(CCN2C(=O)c3cc(NCCCN4CCOCC4)c4c5c(cc(NCCCN6CCOCC6)c(c35)C2=O)C(=O)N(CCN2CCN(C)CC2)C4=O)CC1`: the ΔTm was determined as 36 °C in the experiment listed under Homo sapiens [1]; 31 °C in the experiment filed under Homo sapiens [4]; 2 °C in the experiment listed under Homo sapiens [5]; 26 °C in the experiment filed under Homo sapiens [6]; 8 °C in the experiment filed under Homo sapiens [7]; 28 °C in the experiment listed under Homo sapiens [8]. Further, the ΔTm in the experiment listed under Homo sapiens [9] turned out to be 32 °C; in the experiment filed under Homo sapiens [10], 33 °C. In addition, the IC50 in the experiment on PANC-1 [2] stood at 5 nM; in experiment [3], 160 nM; in the experiment on MIA PaCa-2, 5 nM; in the experiment with MCF7, 21 nM; in the experiment on WI-38, 180 nM; in the experiment on A549, 20 nM. In experiment [11], this compound came in with an IC50 of 300 nM.

As for `CN1CCN(CCCN2C(=O)c3cc(NCCCN4CCOCC4)c4c5c(cc(NCCCN6CCOCC6)c(c35)C2=O)C(=O)N(CCCN2CCN(C)CC2)C4=O)CC1`, the ΔTm stood at 36 °C in the experiment listed under Homo sapiens [1]; 34 °C in the experiment filed under Homo sapiens [4]; 5 °C in the experiment listed under Homo sapiens [5]; 29 °C in the experiment filed under Homo sapiens [6]; 9 °C in the experiment listed under Homo sapiens [7]; 30 °C in the experiment listed under Homo sapiens [8]. For the same compound, the ΔTm in the experiment listed under Homo sapiens [9] and in the experiment listed under Homo sapiens [10] was 34 °C in each case. Besides, the IC50 in the experiment on PANC-1 [2] was found to be 2 nM; in [3], 440 nM; with MIA PaCa-2, 50 nM; in the experiment with MCF7 it was 14 nM; in the experiment with WI-38, 300 nM; in the experiment with A549, 7 nM. In experiment [11], this compound returned an IC50 of 610 nM.

Compound `CN1CCN(CCCNc2cc3c4c(c(NCCCN5CCN(C)CC5)cc5c4c2C(=O)N(CCCN2CCOCC2)C5=O)C(=O)N(CCCN2CCOCC2)C3=O)CC1` registered an IC50 with PANC-1 [2] of 3 nM. Further, the “Ratio IC50” value with PANC-1 [12] is 5.

For `CN1CCN(CCCN2C(=O)c3cc(NC[C@@H]4CCCO4)c4c5c(cc(NC[C@H]6CCCO6)c(c35)C2=O)C(=O)N(CCCN2CCN(C)CC2)C4=O)CC1`, the ΔTm is 23 °C in the experiment filed under Homo sapiens [1]; 15 °C in the experiment filed under Homo sapiens [4]; 0 °C in the experiment filed under Homo sapiens [5]; under 2 °C in the experiment filed under Homo sapiens [6]; 0 °C in the experiment filed under Homo sapiens [7]; 13 °C in the experiment listed under Homo sapiens [8]. Also, the ΔTm in the experiment filed under Homo sapiens [9] is 17 °C; in the experiment listed under Homo sapiens [10], 21 °C. The IC50 in the experiment with PANC-1 [2] came to 1500 nM; in experiment [3], 390 nM; in the experiment on MIA PaCa-2, 95 nM; in the experiment on MCF7 it was 560 nM; in the experiment with WI-38 it was 2300 nM; with A549 it was 160 nM. It took 3000 nM to reach half-maximal inhibition in experiment [11] (IC50).

On to `COCCCNc1cc2c3c(c(NCCCOC)cc4c3c1C(=O)N(CCCN1CCN(C)CC1)C4=O)C(=O)N(CCCN1CCN(C)CC1)C2=O`, for which the ΔTm in the experiment listed under Homo sapiens [1] is 24 °C; in the experiment listed under Homo sapiens [4], 16 °C; in the experiment filed under Homo sapiens [5], 0 °C; in the experiment filed under Homo sapiens [6], under 2 °C; in the experiment listed under Homo sapiens [7] it was 0 °C; in the experiment filed under Homo sapiens [8], 22 °C. Further, the ΔTm in the experiment listed under Homo sapiens [9] came out at 26 °C; in the experiment filed under Homo sapiens [10], 22 °C. Moreover, the IC50 in the experiment on PANC-1 [2] is 2500 nM; in experiment [3], 16100 nM; in the experiment with MIA PaCa-2, 7050 nM; with MCF7 it was 17500 nM; with WI-38, over 25000 nM; in the experiment on A549 it was 5750 nM. Further, the IC50 in experiment [11] stood at 7600 nM.

For the origin of these results see ChEMBL document CHEMBL2434865, “The influence of positional isomerism on G-quadruplex binding and anti-proliferative activity of tetra-substituted naphthalene diimide compounds” (Bioorg Med Chem, 2013).
